ChEMBL document CHEMBL1806369, “Carbonic anhydrase I and II activation with mono- and dihalogenated histamine derivatives” (Bioorg Med Chem Lett, 2011)

Experiments:
[1] = biological target: Carbonic anhydrase 2 (Homo sapiens) (UniProt P00918); test: Activation of human cytosolic carbonic anhydrase 2 preincubated for 15 mins by stopped-flow CO2 hydration assay
In short: (§1)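 Initial velocity taken from at least six traces of the first 5–10% of reaction per activator, with uncatalyzed rates measured identically and subtracted. Activator stocks 10 mM in distilled-deionized water, diluted with water down to 0.1 nM. Enzyme and activator preincubated 15 min at room temperature before assay.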

[2] = biological target: Carbonic anhydrase 1 (Homo sapiens) (UniProt P00915); test: Activation of human cytosolic carbonic anhydrase 1 preincubated for 15 mins by stopped-flow CO2 hydration assay; in short: as §1
Chain of Carbonic anhydrase 1 (Homo sapiens) (P00915 2-261 limits assumed): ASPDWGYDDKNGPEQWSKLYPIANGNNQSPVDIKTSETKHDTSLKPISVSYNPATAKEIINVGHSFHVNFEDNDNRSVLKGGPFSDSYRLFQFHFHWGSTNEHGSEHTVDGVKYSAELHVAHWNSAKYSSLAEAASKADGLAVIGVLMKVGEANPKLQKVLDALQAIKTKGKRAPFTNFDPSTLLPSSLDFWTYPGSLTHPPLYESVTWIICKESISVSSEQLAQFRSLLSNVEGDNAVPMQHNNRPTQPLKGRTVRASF

SMILES	KA [1] [µM]	KA [2] [µM]
NCCc1nc[nH]c1I	0.001	0.0007
NCCc1nc[nH]c1Cl	0.032	0.018
CC(C)(C)OC(=O)NCCc1nc(Cl)[nH]c1Cl	50.2	5.4
CC(C)(C)OC(=O)NCCc1nc(Br)[nH]c1Br	44.5	7.1
NCCc1nc(Cl)[nH]c1Cl	0.115	0.021
NCCc1nc(Br)[nH]c1Br	0.096	0.015
CC(C)(C)OC(=O)NCCc1nc[nH]c1I	36.7	12.1
CC(C)(C)OC(=O)NCCc1nc[nH]c1Br	28.5	13.3
CC(C)(C)OC(=O)NCCc1nc[nH]c1Cl	24.8	16.5
NCCc1nc(I)[nH]c1I	0.065	0.0009
NCCc1nc[nH]c1Br	0.008	0.012
CC(C)(C)OC(=O)NCCc1nc(I)[nH]c1I	13.6	29.3
